“Also recorded” adds a separate entry of the source.
Tests used:
NF-κB [1] = test: NF-κB luciferase reporter assay in RSV-infected A549 cells; assay type: cell-based, human; conditions: 10 μM
Summary of the method: (§1)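 A549 cells transfected in triplicate (FuGene 6) with luciferase plasmids carrying NF-κB binding sites (NF-κB-Luc) or the IRF-3 site (PRDIII-I-Luc, IRF-3-Luc). At 20 h post-transfection, cells were infected with RSV long strain, either MOI 1 with 2 h adsorption then virus removed and 10 μM test compound for 15 h, or MOI 5 with 4 h treatment. Cells were lysed for luciferase. Run at least twice; means ± SE.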

IRF3 [2] = test: IRF3 luciferase reporter assay in RSV-infected A549 cells; assay type: cell-based, human; conditions: 10 μM
Summary of the method: as §1

[3] = tested on: RSV-induced cytokines/chemokines; test: RSV-induced cytokine/chemokine induction in SAECs; assay type: cell-based, human; conditions: 10 μM, 4 h posttreatment, RSV MOI 5, SAECs supernatant
Summary of the method: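 Primary human small airway epithelial cells from normal distal lung were infected with RSV long strain at MOI 5. Virus was removed at 2 h and cells were treated with 10 μM test compound. Supernatants were collected at 4 h post-treatment and assayed with a multiplex human cytokine/chemokine bead kit (Bio-Plex) per kit instructions. Run at least twice; means ± SE.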

NF-κB [4] = test: TNF-α-induced NF-κB luciferase reporter in HEK-293 cells; assay type: cell-based, human; conditions: 10 ng/ml TNF-α, 4 h post-treatment
Summary of the method: (§2)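 HEK-293 cells were transiently transfected with IRF-3 (Poly I:C line) or NF-κB (Poly I:C and TNF-α lines) luciferase reporter plasmids. At 15 h post-transfection, cells were stimulated by transfection with Poly I:C or by 10 ng/ml TNF-α and treated with test compound. Luciferase activity was read at 4 h post-treatment. Run at least twice; means ± SE.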

IRF-3 = test: Poly I:C-activated IRF-3 luciferase reporter in HEK-293 cells; assay type: cell-based, human; conditions: 4 h post-treatment
Summary of the method: as §2

RSV = RSV genome copies in infected A549 cells by RT-qPCR; assay type: cell-based, respiratory syncytial virus (RSV long strain); conditions: 10 μM, RSV MOI 1, A549
Summary of the method: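 RSV long strain was grown in HEp-2 cells at 37 °C and purified on a sucrose gradient. A549 cells were infected at MOI 1, then treated with 10 μM test compound for 6, 15 or 24 h. Intracellular RSV genome copies were quantified by RT-qPCR at each time point after treatment.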

[5] = tested on: RSV viral proteins (P, M, N, F); test: RSV viral protein expression in A549 cells by western blot; assay type: cell-based, respiratory syncytial virus (RSV long strain); conditions: 10 μM; for RSV protein expression: 4 h, RSV MOI 5, A549, versus control cells; for expression of viral P, M, N and F proteins: 15 h posttreatment, RSV MOI 1, A549
Summary of the method: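 A549 cells were infected with RSV long strain, either MOI 1 then 10 μM test compound for 15 h, or MOI 5 then 10 μM for 4 h. Total lysates were resolved by SDS-PAGE and transferred to PVDF. Membranes were blocked in 5% milk/TBS-Tween 20 and probed with biotin-conjugated polyclonal goat anti-RSV or anti-F antibody; β-actin was the loading control.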

NF-κB [6] = test: Poly I:C-induced NF-κB luciferase reporter in HEK-293 cells; assay type: cell-based, human; conditions: 4 h post-treatment
Summary of the method: as §2

IRF3 [7] = test: RSV-induced IRF3 phosphorylation and nuclear translocation in A549 cells; assay type: cell-based, human; conditions: 10 μM; for IRF-3 total protein level in the cell: cell lysates at 4 h or 15 h of infection
Summary of the method: (§3)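 A549 cells, mock or RSV-infected, were treated with 10 μM test compound, either MOI 5 for 4 h or MOI 1 for 15 h. Nuclear extracts were blotted for IRF-3, phospho-IRF3 Ser396, p65, and phospho-p65 Ser276 and Ser536. Total IRF-3 and p65 were measured in whole-cell lysates at 4 h and 15 h. Blots used SDS-PAGE, PVDF and 5% milk block; β-actin was the loading control.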

p65 = test: RSV-induced p65 phosphorylation and nuclear translocation in A549 cells; assay type: cell-based, human; conditions: 10 μM; for p65 total protein level in the cell: cell lysates at 4 h or 15 h of infection
Summary of the method: as §3

A549 cells = test: LDH release cytotoxicity assay; assay type: cell-based, human; conditions: 10 μM, 15 h
Summary of the method: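 A549 cells were seeded at 1.5 × 10^4 cells/well for 24 h. The whole medium was then replaced with fresh medium containing 10 μM test compound and 2% FBS; DMSO served as vehicle control. At 15 h, cells were harvested for luminescent LDH-release assay (LDH-Glo kit). Three biological replicates.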

[8] = 4 h posttreatment, RSV MOI 5, A549
[9] = 15 h posttreatment, RSV MOI 1, A549
[10] = 4 h posttreatment, RSV MOI 5, nuclear extracts
[11] = 15 h posttreatment, RSV MOI 1, nuclear extracts

Row | SMILES | RSV-induced NF-κB activation (luciferase reporter) (NF-κB [1]; [8]) | RSV-induced NF-κB activation (luciferase reporter) (NF-κB [1]; [9]) | RSV-induced IRF3 activation (luciferase reporter) (IRF3 [2]; [8]) | RSV-induced IRF3 activation (luciferase reporter) (IRF3 [2]; [9]) | RSV-induced IL-6 [3] | RSV-induced MIP-1α [3] | RSV-induced TNF-α [3] | viral genome copies (RSV; 15 h posttreatment) | viral genome copies (RSV; 24 h posttreatment) | also measured
1 | CCCNc1ccc(NC(=O)c2cc(Cl)ccc2O)c(Cl)c1 [Compound 11] | significantly inhibited | dramatically suppressed | significantly inhibited | dramatically suppressed |  |  |  |  |  | RSV-induced MIP-1β [3]: capable to inhibit
2 | CC(C)Nc1ccc(NC(=O)c2cc(Cl)ccc2O)c(Cl)c1 [Compound 12] | significantly inhibited | dramatically suppressed | significantly inhibited | dramatically suppressed | no suppression | no suppression | no suppression |  |  | 
3 | CC1(Nc2ccc(NC(=O)c3cc(Cl)ccc3O)c(Cl)c2)CCCCC1 [Compound 15, 5-Chloro-N-(2-chloro-4-((1-methylcyclohexyl)amino)phenyl)-2-hydroxybenzamide] | significantly inhibited | no effect; also recorded: failed to inhibit | significantly inhibited | suppressed | could inhibit |  | able to inhibit | significantly decreased | significantly decreased | TNF-α-activated NF-κB (luciferase reporter) (NF-κB [4]): not impacted; Poly I:C-activated IRF-3 (luciferase reporter) (IRF-3): suppressed; RSV-induced MIP-1β [3]: capable to inhibit; RSV-induced cytokines/chemokines (all tested immune mediators) [3]: inhibited the induction of all tested immune mediators; RSV protein expression [5]: comparable; expression of viral P, M, N and F proteins [5]: decreased; Poly I:C-induced NF-κB activation (luciferase reporter) (NF-κB [6]): only impacted by compound 22, not 15; nuclear translocation of IRF3 (IRF3 [7]; 4 h posttreatment, RSV MOI 5): significantly decreased; RSV-induced IRF3 phosphorylation at Ser396 (IRF3 [7]; [10]): significantly decreased; nuclear translocation of IRF3 (IRF3 [7]; 15 h posttreatment, RSV MOI 1): significantly decreased; RSV-induced IRF3 phosphorylation at Ser396 (IRF3 [7]; [11]): significantly decreased; IRF-3 total protein level in the cell (IRF3 [7]): undetectable or minimal impact; RSV-induced p65 Ser276 phosphorylation (p65; 4 h posttreatment, RSV MOI 5): not affected; RSV-induced p65 Ser536 phosphorylation (p65; 4 h posttreatment, RSV MOI 5): suppressed; nuclear translocation of p65 (p65; 4 h posttreatment, RSV MOI 5): suppressed; RSV-induced p65 Ser276 phosphorylation (p65; 15 h posttreatment, RSV MOI 1): no effect; RSV-induced p65 Ser536 phosphorylation (p65; 15 h posttreatment, RSV MOI 1): impaired; nuclear translocation of p65 (p65; 15 h posttreatment, RSV MOI 1): decreased; p65 total protein level in the cell (p65): undetectable or minimal impact
4 | O=C(Nc1ccc(NCc2cccnc2)cc1Cl)c1cc(Cl)ccc1O [Compound 19, 5-Chloro-N-(2-chloro-4-((pyridin-3-ylmethyl)amino)phenyl)-2-hydroxybenzamide] | no suppression | no effect | no suppression | no effect |  |  |  |  |  | RSV-induced cytokines/chemokines (all tested immune mediators) [3]: did not show any inhibitory effect
5 | O=C(Nc1ccc(NCc2ccco2)cc1Cl)c1cc(Cl)ccc1O [Compound 22, 5-Chloro-N-(2-chloro-4-((furan-2-ylmethyl)amino)phenyl)-2-hydroxybenzamide] | significantly inhibited | dramatically suppressed | significantly inhibited | dramatically suppressed | no suppression; also recorded: enhanced | no suppression | no suppression | significantly decreased | significantly decreased | Poly I:C-activated IRF-3 (luciferase reporter) (IRF-3): suppressed; RSV protein expression [5]: comparable; expression of viral P, M, N and F proteins [5]: decreased; Poly I:C-induced NF-κB activation (luciferase reporter) (NF-κB [6]): impacted; nuclear translocation of IRF3 (IRF3 [7]; 4 h posttreatment, RSV MOI 5): significantly decreased; RSV-induced IRF3 phosphorylation at Ser396 (IRF3 [7]; [10]): significantly decreased; nuclear translocation of IRF3 (IRF3 [7]; 15 h posttreatment, RSV MOI 1): significantly decreased; RSV-induced IRF3 phosphorylation at Ser396 (IRF3 [7]; [11]): significantly decreased; IRF-3 total protein level in the cell (IRF3 [7]): undetectable or minimal impact; RSV-induced p65 Ser276 phosphorylation (p65; 4 h posttreatment, RSV MOI 5): not affected; RSV-induced p65 Ser536 phosphorylation (p65; 4 h posttreatment, RSV MOI 5): suppressed; nuclear translocation of p65 (p65; 4 h posttreatment, RSV MOI 5): suppressed; RSV-induced p65 Ser276 phosphorylation (p65; 15 h posttreatment, RSV MOI 1): robustly suppressed; RSV-induced p65 Ser536 phosphorylation (p65; 15 h posttreatment, RSV MOI 1): robustly suppressed; nuclear translocation of p65 (p65; 15 h posttreatment, RSV MOI 1): robustly suppressed; p65 total protein level in the cell (p65): undetectable or minimal impact
6 | CCCN(CCC)c1ccc(NC(=O)c2cc(Cl)ccc2O)c(Cl)c1 [Compound 26] | significantly inhibited | dramatically suppressed | significantly inhibited | dramatically suppressed |  |  | able to inhibit |  |  | 
7 | O=C(Nc1ccc(N2CCOCC2)cc1Cl)c1cc(Cl)ccc1O [Compound 28, 5-Chloro-N-(2-chloro-4-morpholinophenyl)-2-hydroxybenzamide] | significantly inhibited | dramatically suppressed | significantly inhibited | dramatically suppressed | no suppression | no suppression | no suppression |  |  | 
8 | CS(=O)(=O)CCCn1c(Cn2c(=O)n(CC(F)(F)F)c3ccncc32)cc2cc(Cl)ccc21 [JNJ-53718678, reference compound] |  |  |  |  |  |  |  | did not affect | slightly decreased | 
9 | O=C(Nc1ccc([N+](=O)[O-])cc1Cl)c1cc(Cl)ccc1O [Niclosamide] |  |  |  |  |  |  |  |  |  | cell death (A549 cells): about 24%
